A selection: hits, their analogues and other compounds. The true share with any hit is near 3.8%.
NPY-Y2 PAM-ag = potentiates or activates human NPY-Y2 receptor | AID 1359 | 220,000 compounds, 0.45% hits | cells expressing NPY-Y2, potentiator/agonist read-out | activation, % at 3.6 µM; in the data active means activation above about 27%;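 further: cells stimulated with NPY near EC25 plus isoproterenol at EC100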
Target sequence (P49146 whole entry, looked up): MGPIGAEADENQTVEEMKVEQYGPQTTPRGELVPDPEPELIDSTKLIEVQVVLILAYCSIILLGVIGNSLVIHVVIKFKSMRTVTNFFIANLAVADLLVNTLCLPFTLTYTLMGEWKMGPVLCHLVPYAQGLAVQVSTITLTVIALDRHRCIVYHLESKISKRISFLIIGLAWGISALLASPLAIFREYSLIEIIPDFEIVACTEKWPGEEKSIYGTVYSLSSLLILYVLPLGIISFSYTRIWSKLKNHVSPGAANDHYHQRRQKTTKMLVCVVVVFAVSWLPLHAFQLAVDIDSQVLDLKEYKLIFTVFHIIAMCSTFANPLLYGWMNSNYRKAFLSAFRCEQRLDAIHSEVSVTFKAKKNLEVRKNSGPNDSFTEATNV
NPY1 pot ag = potentiates or activates human NPY-Y1 receptor; P25929; NPY-Y1 expressing cells, potentiator/agonist activation; activation, % at 3.6 µM; 220,000 compounds, 0.37% hits; AID 1304; in the data active means activation above about 33%, passing the limit was not always enough;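 further: cells stimulated with NPY at EC10 then isoproterenol at EC100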
NPY Y2 blocker = NPY-Y2 (human) receptor antagonism; NPY-Y2 expressing cells, antagonist mode; inhibition, % at 2.7 µM; 140,000 compounds, 0.99% hits; P49146
RAM inhibit = blocks the yeast RAM network; inhibition, % at 50 µM; 190,000 compounds, 1.8% hits; S. cerevisiae dse1pr::URA3 reporter, 5-FOA growth OD615, 2 d; analog-sensitive cbk1-as2 kinase mutant strain;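 active means inhibition above a set limit, 3 SD over mean compound inhibition, cut at about 8.4% in these data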;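 further: inhibition rescues growth on 5-FOA so higher OD means more RAM inhibition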
INS promoter inh = TRM-6 insulin promoter activity inhibition. TRM-6 cells, insulin promoter-eGFP reporter, imaging; reporter expression induced with tamoxifen. inhibition, % at 2 µM. 130,000 compounds, 0.9% hits. AID 1273;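 active means inhibition above the mean plus 3 SD, with well images judged a real hit on visual review, cut at about 60% in these data, passing the limit was not always enough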
NPY Y1 blocker = antagonists of human neuropeptide Y receptor Y1 | P25929 | HEK293-CNG Y1 cells, membrane potential fluorescence; NPY at EC95, then isoproterenol | inhibition, % at 3.6 µM | 200,000 compounds, 1% hits | AID 1040;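 active means inhibition above the campaign mean inhibition of all tested compounds plus 3 SD, cut at about 20% in these data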
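Assay system: HEK293 cells with Y1 receptor plus CNG channel | Probe or stimulus: NPY (25 nM), isoproterenol (1 µM), Ro 20-1724 (25 µM) | Timing: Compound incubation 1 h at room temperature, readout 45 min post-stimulation | Measured by: Membrane-potential fluorescent dye readout | Benchmarks: High control isoproterenol alone, low control NPY with isoproterenol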
NPY1 antag conf = human NPY-Y1 antagonism, confirmation; inhibition, % at 3.6 µM; shares compounds with NPY Y1 blocker; 1,200 compounds, 21% hits; HEK293-CNG NPY-Y1, membrane potential fluorescence, cAMP; NPY challenge against isoproterenol-raised cAMP; in the data active means inhibition above about 20%
NPY2 antag ctr = antagonizes human NPY-Y2, counter-screen to NPY-Y1 antagonists. shares compounds with NPY Y1 blocker. HEK293 NPY-Y2 CNG membrane potential fluorescence, antagonism; cells given NPY, then isoproterenol. inhibition, % at 3.6 µM. 1,200 compounds, 28% hits. AID 1255
A number is an active result. Unless noted, no stated cut-off is given here; in the data, active means inhibition above about 17%; inactive means the rest.

For O=C1N(Cc2cccc(Cl)c2)C[C@@H]2C[C@@H](c3ccsc3)N3CCC[C@@]123 the results were NPY-Y2 PAM-ag inactive, NPY1 pot ag inactive, RAM inhibit inactive, NPY Y1 blocker 28.7, NPY1 antag conf inactive and NPY2 antag ctr inactive.
`O=C(NCCCn1ccnc1)Nc1ccc(Cl)c(Cl)c1` gave NPY-Y2 PAM-ag inactive, NPY1 pot ag inactive, NPY Y2 blocker inactive, RAM inhibit inactive, INS promoter inh inactive and NPY Y1 blocker inactive.
Screening N=c1c2c(-c3ccccc3)c(-c3ccccc3)n(Cc3ccco3)c2ncn1CCCN1CCOCC1 returned NPY-Y2 PAM-ag inactive, NPY1 pot ag inactive, RAM inhibit inactive, NPY Y1 blocker 56, NPY1 antag conf 44 and NPY2 antag ctr 39.
`Cc1nn(C)c(C(=O)N/N=C/c2cccc3ccccc23)c1Cl` gave NPY-Y2 PAM-ag inactive, NPY1 pot ag inactive, NPY Y2 blocker inactive, RAM inhibit inactive, INS promoter inh inactive and NPY Y1 blocker inactive.
Screening O=C(NCCC1=CCCCC1)c1cc(-c2ccncc2)nc2ccccc12 returned NPY-Y2 PAM-ag inactive, NPY1 pot ag inactive, RAM inhibit inactive, INS promoter inh inactive, NPY Y1 blocker 27, NPY1 antag conf 27 and NPY2 antag ctr 23.
For CC(C)(C)c1ccc(C(=O)NNC(=O)c2ccc(Cl)cc2)cc1 the results were NPY-Y2 PAM-ag inactive, NPY1 pot ag inactive, NPY Y2 blocker inactive, RAM inhibit inactive, INS promoter inh inactive and NPY Y1 blocker inactive.
For COc1ccc(-c2n(CC(=O)OC3CC(C)CCC3C(C)C)c3ccccc3[n+]2C)cc1 (stereo not given) the results were NPY-Y2 PAM-ag inactive, NPY1 pot ag inactive, RAM inhibit inactive, INS promoter inh inactive, NPY Y1 blocker 150.1, NPY1 antag conf 134.7 and NPY2 antag ctr 91.3.
CC1CC(C)CN(C2CCN(Cc3cccnc3)CC2)C1 (stereo not given) was read as NPY-Y2 PAM-ag inactive, NPY1 pot ag inactive, NPY Y2 blocker inactive, RAM inhibit inactive, INS promoter inh inactive, NPY Y1 blocker 21, NPY1 antag conf inactive and NPY2 antag ctr inactive.
For O=C(COC(=O)C1(c2cccc(F)c2)CCCC1)NCc1cccs1 the results were NPY-Y2 PAM-ag inactive, NPY1 pot ag inactive, RAM inhibit inactive and NPY Y1 blocker inactive.
For CCCCC(=O)Nc1nnc(CCOC)s1 the results were NPY-Y2 PAM-ag inactive, NPY1 pot ag inactive, RAM inhibit inactive and NPY Y1 blocker inactive.
CC(C)(C)NS(=O)(=O)c1ccc(CCC(=O)Nc2cc(Cl)ccc2Oc2ccccc2)cc1 was read as NPY-Y2 PAM-ag inactive, NPY1 pot ag inactive, NPY Y2 blocker inactive, RAM inhibit inactive, INS promoter inh inactive and NPY Y1 blocker inactive.
For O=S(=O)(c1ccc2c(c1)OCCO2)N(Cc1ccc(F)cc1)Cc1nnc(-c2cccs2)o1 the results were NPY-Y2 PAM-ag inactive, NPY1 pot ag inactive, NPY Y2 blocker inactive, RAM inhibit inactive, INS promoter inh inactive, NPY Y1 blocker 45.3, NPY1 antag conf inactive and NPY2 antag ctr inactive.
Cc1onc(-c2ccccc2)c1NC(=O)Nc1c(-c2ccccc2)noc1C was read as NPY-Y2 PAM-ag inactive, NPY1 pot ag inactive, RAM inhibit inactive, INS promoter inh inactive, NPY Y1 blocker 30.5, NPY1 antag conf inactive and NPY2 antag ctr inactive.
CC(=O)N(C)C(c1ccc(N(C)C)cc1)c1nnnn1-c1c(C)cccc1C (stereo not given) was read as NPY-Y2 PAM-ag inactive, NPY1 pot ag inactive, NPY Y2 blocker inactive, RAM inhibit inactive, INS promoter inh inactive, NPY Y1 blocker 24, NPY1 antag conf inactive and NPY2 antag ctr inactive.
Screening CC(=O)Nc1ccc(S(=O)(=O)Nc2nc(C)cc(-n3nc(C)cc3C)n2)cc1 returned NPY-Y2 PAM-ag inactive, NPY1 pot ag inactive, NPY Y2 blocker inactive, RAM inhibit inactive, INS promoter inh inactive, NPY Y1 blocker 22, NPY1 antag conf inactive and NPY2 antag ctr inactive.
`Cc1cccc(-c2noc(CCC(=O)NCc3ccccc3)n2)c1` gave NPY-Y2 PAM-ag inactive, NPY1 pot ag inactive, NPY Y2 blocker inactive, RAM inhibit inactive, INS promoter inh inactive and NPY Y1 blocker inactive.
O=C(Nc1nnc(C2CC2)s1)C1Cc2ccccc2CN1S(=O)(=O)c1ccccc1F (stereo not given) was read as NPY-Y2 PAM-ag inactive, NPY1 pot ag inactive, NPY Y2 blocker inactive, RAM inhibit inactive, INS promoter inh inactive and NPY Y1 blocker inactive.
`CN1CCN(C(=O)c2ccccc2-c2nc(-c3ccccc3)no2)CC1` gave NPY-Y2 PAM-ag inactive, NPY1 pot ag inactive, NPY Y2 blocker inactive, RAM inhibit inactive, NPY Y1 blocker 28.4, NPY1 antag conf inactive and NPY2 antag ctr inactive.
For CCCCN(CC)Cc1ccc(CNC(=S)Nc2cccc(F)c2)o1 the results were NPY-Y2 PAM-ag inactive, NPY1 pot ag inactive, RAM inhibit inactive and NPY Y1 blocker inactive.
`CC(C)Cn1cc(C(=O)N2CCC(C)CC2)c2c3ccccc3n(C)c2c1=O` gave NPY-Y2 PAM-ag inactive, NPY1 pot ag inactive, RAM inhibit inactive, INS promoter inh inactive, NPY Y1 blocker 23, NPY1 antag conf inactive and NPY2 antag ctr inactive.
CCOC(=O)C1=C(c2ccccc2)O/C(=C(/C#N)C(F)(F)F)S1 was read as NPY-Y2 PAM-ag inactive, NPY1 pot ag inactive, NPY Y2 blocker inactive, RAM inhibit inactive, INS promoter inh inactive, NPY Y1 blocker 32, NPY1 antag conf inactive and NPY2 antag ctr 42.
`O=C(c1ccc(Cl)cc1)C1CCCN(Cc2cccn2-c2ccccn2)C1` (stereo not given) gave NPY-Y2 PAM-ag inactive, NPY1 pot ag inactive, RAM inhibit inactive, NPY Y1 blocker 59, NPY1 antag conf 32 and NPY2 antag ctr 31.
COCCCNC(=O)c1cc(C)nn1-c1ccccc1 was read as NPY-Y2 PAM-ag inactive and NPY1 pot ag inactive.
Screening Cc1nn(-c2ccccc2)c(Oc2ccc(F)cc2)c1/C=N/n1cnnc1 returned NPY-Y2 PAM-ag inactive, NPY1 pot ag inactive, NPY Y2 blocker inactive, RAM inhibit inactive, NPY Y1 blocker 20.2, NPY1 antag conf inactive and NPY2 antag ctr inactive.
For CC(C)CN1CC(C(=O)O)CC1=O (stereo not given) the results were NPY-Y2 PAM-ag inactive, NPY1 pot ag inactive, RAM inhibit inactive and NPY Y1 blocker inactive.
`CC(C)n1cc(NC(=O)c2cc(-c3ccccc3)on2)cn1` gave NPY-Y2 PAM-ag inactive, NPY1 pot ag inactive, NPY Y2 blocker inactive, RAM inhibit inactive, INS promoter inh inactive, NPY Y1 blocker 24, NPY1 antag conf inactive and NPY2 antag ctr inactive.
`O=C(NC(N1CCOCC1)C(Cl)(Cl)Cl)c1ccc(F)cc1` (stereo not given) gave NPY-Y2 PAM-ag inactive, NPY1 pot ag inactive, RAM inhibit inactive, INS promoter inh inactive, NPY Y1 blocker 52.5, NPY1 antag conf inactive and NPY2 antag ctr inactive.
